Test results taken from ChEMBL document CHEMBL1121911, “Analgesic narcotic antagonists. 8. 7 alpha-Alkyl-4,5 alpha-epoxymorphinan-6-ones” (1981).
Activity calls are given as the source filed them. The rule behind the calls is not given here.

What was measured:
Mus musculus [1] = assay: Narcotic agonistic activity in acetic acid mouse writhing assay after subcutaneous administration of the drug; format: functional; details: sc
Summary of the method: (§1)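 Subcutaneous dosing. Salts were given in distilled H2O, and free bases were dissolved with 1 N HCl and then diluted. Each ED50 (agonist) or AD50 (antagonist) came from at least three doses, with at least five animals per dose.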

Rattus norvegicus [2] = assay: Narcotic antagonist activity in heat stimulus rat tail flick assay after subcutaneous administration; format: functional; details: sc; summary of the method: as §1
Rattus norvegicus [3] = assay: Compound was tested for antinociceptive activity in heat stimulus rat tail flick assay after subcutaneous administration of the drug; format: functional; details: sc; summary of the method: as §1
Rattus norvegicus [4] = assay: Compound was tested for antinociceptive activity in heat stimulus rat tail flick assay after subcutaneous administration of the drug at a dose of 25 umol/Kg; Inactive; format: functional, organism-based
Mus musculus [5] = assay: Compound was tested for narcotic agonistic activity in acetic acid mouse writhing assay after subcutaneous administration of the drug at a dose of 26 uM/kg; Inactive; format: functional, organism-based
Rattus norvegicus [6] = assay: Compound was tested for antinociceptive activity in heat stimulus rat tail flick assay after subcutaneous administration of the drug at a dose of 21 umol/Kg; Inactive; format: functional, organism-based
Mus musculus [7] = assay: Compound was tested for narcotic agonistic activity in acetic acid mouse writhing assay after subcutaneous administration of the drug at a dose of 28 uM/kg; Inactive; format: functional, organism-based
Rattus norvegicus [8] = assay: Compound was tested for antinociceptive activity in heat stimulus rat tail flick assay after subcutaneous administration of the drug at a dose of 28 umol/Kg; Inactive; format: functional, organism-based
Rattus norvegicus [9] = assay: Compound was tested for antinociceptive activity in heat stimulus rat tail flick assay after subcutaneous administration of the drug at a dose of 18 umol/Kg; Inactive; format: functional, organism-based
Rattus norvegicus [10] = assay: Compound was tested for antinociceptive activity in heat stimulus rat tail flick assay after subcutaneous administration of the drug at a dose of 29 umol/Kg; Inactive; format: functional, organism-based

Row | SMILES | ED50 (Mus musculus [1]) [µmol/kg] | ED50 (Rattus norvegicus [2]) [µmol/kg] | also measured
1 | COc1ccc2c3c1O[C@H]1C(=O)CCC4(O)C(C2)N(CC2CCC2)CCC314 (stereo partly drawn) | 16.2 | > 18 | 
2 | COc1ccc2c3c1O[C@H]1C(=O)CC[C@@]4(O)[C@@H](C2)N(C)CC[C@]314 [OXYCODONE] | 1.5 |  | ED50 (Rattus norvegicus [3]): 2.9 µmol/kg
3 | COc1ccc2c3c1O[C@H]1C(=O)[C@@H](Cc4ccccc4)CC4C(C2)N(C)CCC341 (stereo partly drawn) | > 25 |  | ED50 (Rattus norvegicus [4]): inactive
4 | C[C@H]1CC2(O)C3Cc4ccc(O)c5c4C2(CCN3CC2CC2)[C@@H](O5)C1=O (stereo partly drawn) |  | 0.09 | ED50 (Mus musculus [5]): inactive
5 | COc1ccc2c3c1O[C@H]1C(=O)[C@@H](C)[C@H](C)C4C(C2)N(CC2CCC2)CCC341 (stereo partly drawn) | > 26 | > 26 | 
6 | Oc1ccc2c(c1)[C@@]13CCCC[C@@]1(O)[C@@H](C2)N(CC1CCC1)CC3 [BUTORPHANOL] | 0.3 | 2 | 
7 | O=C1CCC2C3Cc4ccc(O)c5c4C2(CCN3CC2CCC2)[C@H]1O5 (stereo partly drawn) | 0.2 | 5 | 
8 | COc1ccc2c3c1O[C@H]1C(=O)CC[C@H]4[C@@H](C2)N(C)CC[C@]314 [HYDROCODONE] | 2.4 |  | ED50 (Rattus norvegicus [3]): 5.2 µmol/kg
9 | C[C@@H]1C(=O)[C@@H]2Oc3c(O)ccc4c3C23CCN(CC2CC2)C(C4)C3[C@H]1C (stereo partly drawn) |  | 1.5 | ED50 (Mus musculus [5]): inactive
10 | COc1ccc2c(c1O)C13CCN(CC4CC4)C(C2)C1C[C@H](C)C(=O)C3 (stereo partly drawn) | 9.7 | > 28 | 
11 | CC[C@H]1CC2C3Cc4ccc(OC)c5c4C2(CCN3C)[C@@H](O5)C1=O (stereo partly drawn) | 4.6 |  | ED50 (Rattus norvegicus [6]): inactive
12 | COc1ccc2c3c1O[C@H]1C(=O)[C@@H](C)CC4(O)C(C2)N(CC2CC2)CCC314 (stereo partly drawn) | 18.7 | 25.4 | 
13 | COc1ccc2c3c1O[C@H]1C(=O)CC[C@@]4(O)[C@@H](C2)N(CC2CC2)CC[C@]314 |  | 0.7 | ED50 (Mus musculus [7]): inactive
14 | COc1ccc2c(c1OC)C13CCN(CC4CC4)C(C2)C1C[C@H](C)C(=O)C3 (stereo partly drawn) | 9.1 | ~25 | 
15 | C[C@H]1[C@H]2Cc3ccc(O)cc3[C@]1(C)CCN2CC1CC1 [CYCLAZOCINE] | 0.4 | 0.8 | 
16 | COc1ccc2c3c1O[C@H]1[C@@H](O)[C@@H](CC(C)=O)CC4C(C2)N(C)CCC341 (stereo partly drawn) | > 28 |  | ED50 (Rattus norvegicus [8]): inactive
17 | CCCCC[C@H]1CC2C3Cc4ccc(OC)c5c4C2(CCN3C)[C@@H](O5)C1=O (stereo partly drawn) | 20.7 |  | 
18 | COc1ccc2c3c1O[C@H]1C(=O)/C(=C/N(C)C)CC4C(C2)N(C)CCC341 (stereo partly drawn) | 11 |  | ED50 (Rattus norvegicus [8]): inactive
19 | COc1ccc2c3c1O[C@H]1C(=O)[C@@H](C)CC4(O)C(C2)N(CC2CCC2)CCC314 (stereo partly drawn) | 1.2 |  | ED50 (Rattus norvegicus [9]): inactive
20 | C=CCN1CC[C@]23c4c5ccc(O)c4O[C@H]2[C@@H](O)C=C[C@H]3[C@H]1C5 [NALORPHINE] | 3.5 | 2.5 | 
21 | COc1ccc2c3c1O[C@H]1C(=O)[C@@H](C)CC4C(C2)N(CC2CCC2)CCC341 (stereo partly drawn) | > 25 | > 25 | 
22 | COc1ccc2c3c1O[C@H]1c4[nH]c(C)cc4CC4C(C2)N(C)CCC341 (stereo partly drawn) | > 29 |  | ED50 (Rattus norvegicus [10]): inactive
